Results from PMC2984665 (Phytochemistry, 2010).

What was measured:
[1] = target: serine protease chymotrypsin (Bos taurus, UniProt P00766); assay: chymotrypsin chemiluminescent assay with and without detergent; format: biochemical; conditions: read-out: IC50, inhibition of chymotrypsin; without detergent
Summary of the method: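 Serine protease chymotrypsin, standard chemiluminescent read-out. Each test compound run in parallel without detergent and with 0.01% (v/v) Triton added, to screen for aggregation-based inhibition; IC50 derived under each condition.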

[2] = stability of the isolated pure compounds on storage; format: physicochemical; conditions: pure isolated compound; decomposition followed by discoloration and LC-MS

Substance | IC50 [1] | stability after isolation in pure form [2]
Sebestenoid C [Compound 3] | 33 µM | stable
Sebestenoid D [Compound 4] | 27 µM | decomposed rapidly
Sebestenoid B [Compound 2] | – | decomposed rapidly
Sebestenoid A [Compound 1] | – | stable
